Laboratory results: ChEMBL document CHEMBL1127751, “Novel Asp32-replacement tetrapeptide analogues as potent and selective CCK-A agonists” (J Med Chem, 1994)
Starred links: 1 amine or outer side, 2 acyl side, 3 side chain; linkers in the order of their positions; H or OH if unused. Non-standard residues stand in square brackets, D forms with d. Residues, ends and D or L forms follow the SMILES beside them. Groups on a side chain read outwards from the residue. ξ: configuration not given here. *: point of attachment. NMeF = CN[C@@H](Cc1ccccc1)C(=O)O; ξW = NC(Cc1c[nH]c2ccccc12)C(=O)O; NH(2-Me-phenyl) = Cc1ccccc1N*; ξNMeF = CNC(Cc1ccccc1)C(=O)O; β3hP = O=C(O)C[C@@H]1CCCN1; ξF = NC(Cc1ccccc1)C(=O)O; Boc = CC(C)(C)OC(=O)*; CO = O=C([*:1])[*:2]; Sar = CNCC(=O)O

Experiments:
[1] = biological target: T1, Cholecystokinin receptor type A (Cavia porcellus) (UniProt Q63931); assay: Percent response in PI hydrolysis relative to maximal response elicited by CCK-8 in guinea pig at 10e-6 M
T1 sequence (whole entry): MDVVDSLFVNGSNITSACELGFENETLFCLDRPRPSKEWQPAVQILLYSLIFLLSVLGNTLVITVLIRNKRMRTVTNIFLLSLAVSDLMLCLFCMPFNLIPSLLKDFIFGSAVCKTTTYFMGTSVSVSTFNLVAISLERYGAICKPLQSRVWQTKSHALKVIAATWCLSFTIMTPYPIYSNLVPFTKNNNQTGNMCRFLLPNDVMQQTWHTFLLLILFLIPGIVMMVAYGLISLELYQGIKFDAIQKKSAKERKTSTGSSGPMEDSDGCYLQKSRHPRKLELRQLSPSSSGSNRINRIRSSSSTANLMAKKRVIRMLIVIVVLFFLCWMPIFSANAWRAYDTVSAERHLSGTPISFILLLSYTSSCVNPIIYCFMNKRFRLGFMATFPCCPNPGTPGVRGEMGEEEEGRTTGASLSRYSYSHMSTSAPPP

[2] = biological target: T2, Cholecystokinin receptor type A (Cavia porcellus, UniProt Q63931); assay: Concentration that inhibited 50% of specific binding of [125I]Bolton-Hunter CCK-8 binding in guinea pig pancreas
T2 sequence (Q63931 whole entry): T1 sequence (whole entry)

[3] = test system: Cholecystokinin receptor type B (Cavia porcellus); assay: Percent inhibition of specific [125I]Bolton-Hunter CCK-8 binding in guinea pig cortex at 10e-6 M
Rattus norvegicus = species: Rattus norvegicus; assay: Dose required to reduce food intake by 50% in rats; assay type: functional
How it was run: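 Rats dosed intraperitoneally in nmol/kg, with 7–8 animals per group in each experiment. Food intake was compared with vehicle controls. The dose reducing intake by 50% was calculated from the dose–response data and reported with an interval.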

Compound | PI hydrolysis [1] | IC50 [2] | inhibition [3] | ED50 (Rattus norvegicus)
Cc1ccccc1NC(=O)NCCCC[C@H](NC(=O)C(Cc1c[nH]c2ccccc12)NC(=O)OC(C)(C)C)C(=O)NCCCCCC(=O)N(C)C(Cc1ccccc1)C(N)=O (stereo not given in full) | 4% | 1330 nM |  | 
Cc1ccccc1NC(=O)NCCCC[C@H](NC(=O)C(Cc1c[nH]c2ccccc12)NC(=O)OC(C)(C)C)C(=O)N[C@@H]1CC(=O)N([C@@H](Cc2ccccc2)C(N)=O)C1 (stereo not given in full) | 89% | 16 nM | 39% | 0.03 µmol/kg
Cc1ccccc1NC(=O)NCCCC[C@H](NC(=O)C(Cc1c[nH]c2ccccc12)NC(=O)OC(C)(C)C)C(=O)N(C)CCC(=O)NC(Cc1ccccc1)C(N)=O (stereo not given in full) | 61% | 62 nM | 14% | 
Cc1ccccc1NC(=O)NCCCC[C@H](NC(=O)C(Cc1c[nH]c2ccccc12)NC(=O)OC(C)(C)C)C(=O)NCCC(=O)NC(Cc1ccccc1)C(N)=O (stereo not given in full) | 16% | 126 nM |  | 
Cc1ccccc1NC(=O)NCCCC[C@H](NC(=O)C(Cc1c[nH]c2ccccc12)NC(=O)OC(C)(C)C)C(=O)N(C)CC(=O)NC(Cc1ccccc1)C(N)=O (stereo not given in full) (Boc-[ξW]K([CO-NH(2-Me-phenyl)])[Sar][ξF]-NH2) | 24% |  | 5% | 
Cc1ccccc1NC(=O)NCCCC[C@H](NC(=O)C(Cc1c[nH]c2ccccc12)NC(=O)OC(C)(C)C)C(=O)NCC(=O)NC(Cc1ccccc1)C(N)=O (stereo not given in full) (Boc-[ξW]K([CO-NH(2-Me-phenyl)])G[ξF]-NH2) | 17% |  | 14% | 
Cc1ccccc1NC(=O)NCCCC[C@H](NC(=O)[C@H](Cc1c[nH]c2ccccc12)NC(=O)OC(C)(C)C)C(=O)NCC(=O)N[C@@H](Cc1ccccc1)C(N)=O (Boc-WK([CO-NH(2-Me-phenyl)])GF-NH2) |  | 921 nM |  | 
Cc1ccccc1NC(=O)NCCCC[C@H](NC(=O)C(Cc1c[nH]c2ccccc12)NC(=O)OC(C)(C)C)C(=O)N1CCC(=O)N(C(Cc2ccccc2)C(N)=O)CC1 (stereo not given in full) | 1% | 750 nM | 8% | 
Cc1ccccc1NC(=O)NCCCC[C@H](NC(=O)C(Cc1c[nH]c2ccccc12)NC(=O)OC(C)(C)C)C(=O)NCCC(=O)N(C)C(Cc1ccccc1)C(N)=O (stereo not given in full) | 47% | 27 nM | 9% | 
Cc1ccccc1NC(=O)NCCCC[C@H](NC(=O)C(Cc1c[nH]c2ccccc12)NC(=O)OC(C)(C)C)C(=O)N(C)CCCC(=O)N(C)C(Cc1ccccc1)C(N)=O (stereo not given in full) | 64% | 19 nM | 4% | 
Cc1ccccc1NC(=O)NCCCC[C@H](NC(=O)[C@H](Cc1c[nH]c2ccccc12)NC(=O)OC(C)(C)C)C(=O)N(C)CC(=O)N(C)[C@@H](Cc1ccccc1)C(N)=O (Boc-WK([CO-NH(2-Me-phenyl)])[Sar][NMeF]-NH2) |  | 84 nM |  | 
Cc1ccccc1NC(=O)NCCCC[C@H](NC(=O)C(Cc1c[nH]c2ccccc12)NC(=O)OC(C)(C)C)C(=O)N(C)CCCC(=O)NC(Cc1ccccc1)C(N)=O (stereo not given in full) | 8% | 393 nM | 11% | 
Cc1ccccc1NC(=O)NCCCC[C@H](NC(=O)C(Cc1c[nH]c2ccccc12)NC(=O)OC(C)(C)C)C(=O)NCCCC(=O)NC(Cc1ccccc1)C(N)=O (stereo not given in full) | 9% | 749 nM | 11% | 
Cc1ccccc1NC(=O)NCCCC[C@H](NC(=O)C(Cc1c[nH]c2ccccc12)NC(=O)OC(C)(C)C)C(=O)NCCCCC(=O)NC(Cc1ccccc1)C(N)=O (stereo not given in full) | 2% | 1800 nM |  | 
Cc1ccccc1NC(=O)NCCCC[C@H](NC(=O)C(Cc1c[nH]c2ccccc12)NC(=O)OC(C)(C)C)C(=O)NCC(=O)N(C)C(Cc1ccccc1)C(N)=O (stereo not given in full) (Boc-[ξW]K([CO-NH(2-Me-phenyl)])G[ξNMeF]-NH2) | 28% |  | 0% | 
Cc1ccccc1NC(=O)NCCCC[C@H](NC(=O)[C@H](Cc1c[nH]c2ccccc12)NC(=O)OC(C)(C)C)C(=O)N(C)CC(=O)N[C@@H](Cc1ccccc1)C(N)=O (Boc-WK([CO-NH(2-Me-phenyl)])[Sar]F-NH2) |  | 265 nM |  | 
Cc1ccccc1NC(=O)NCCCC[C@H](NC(=O)C(Cc1c[nH]c2ccccc12)NC(=O)OC(C)(C)C)C(=O)N(C)CCC(=O)N(C)C(Cc1ccccc1)C(N)=O (stereo not given in full) | 36% | 7 nM |  | 
Cc1ccccc1NC(=O)NCCCC[C@H](NC(=O)C(Cc1c[nH]c2ccccc12)NC(=O)OC(C)(C)C)C(=O)NCCCC(=O)N(C)C(Cc1ccccc1)C(N)=O (stereo not given in full) | 67% | 27 nM | 11% | 
Cc1ccccc1NC(=O)NCCCC[C@H](NC(=O)[C@H](Cc1c[nH]c2ccccc12)NC(=O)OC(C)(C)C)C(=O)NCC(=O)N(C)[C@@H](Cc1ccccc1)C(N)=O (Boc-WK([CO-NH(2-Me-phenyl)])G[NMeF]-NH2) |  | 141 nM |  | 
Cc1ccccc1NC(=O)NCCCC[C@H](NC(=O)C(Cc1c[nH]c2ccccc12)NC(=O)OC(C)(C)C)C(=O)N(C)CC(=O)N(C)C(Cc1ccccc1)C(N)=O (stereo not given in full) (Boc-[ξW]K([CO-NH(2-Me-phenyl)])[Sar][ξNMeF]-NH2) | 33% |  |  | 
Cc1ccccc1NC(=O)NCCCC[C@H](NC(=O)C(Cc1c[nH]c2ccccc12)NC(=O)OC(C)(C)C)C(=O)NCCCCC(=O)N(C)C(Cc1ccccc1)C(N)=O (stereo not given in full) | 7% | 1180 nM | 7% | 
Cc1ccccc1NC(=O)NCCCC[C@H](NC(=O)C(Cc1c[nH]c2ccccc12)NC(=O)OC(C)(C)C)C(=O)N1CCC[C@H]1CC(=O)N(C)C(Cc1ccccc1)C(N)=O (stereo partly drawn) (Boc-[ξW]K([CO-NH(2-Me-phenyl)])[β3hP][ξNMeF]-NH2) | 92% | 17 nM | 13% | 
Cc1ccccc1NC(=O)NCCCC[C@H](NC(=O)C(Cc1c[nH]c2ccccc12)NC(=O)OC(C)(C)C)C(=O)N1CCC[C@H]1CC(=O)NC(Cc1ccccc1)C(N)=O (stereo partly drawn) (Boc-[ξW]K([CO-NH(2-Me-phenyl)])[β3hP][ξF]-NH2) | 68% | 239 nM |  | 
Cc1ccccc1NC(=O)NCCCC[C@H](NC(=O)C(Cc1c[nH]c2ccccc12)NC(=O)OC(C)(C)C)C(=O)NCCCCCC(=O)NC(Cc1ccccc1)C(N)=O (stereo not given in full) | 5% | 1200 nM | 6% | 
